The values below come from ChEMBL document CHEMBL3525985, “Regiospecificity and stereospecificity of human UDP-glucuronosyltransferases in the glucuronidation of estriol, 16-epiestriol, 17-epiestriol, and 13-epiestradiol” (Drug Metab Dispos, 2013).

What all share (assay type): ADME
Data set [1] can be described thus: Drug metabolism in human intestine microsomes assessed as estriol-16-glucuronide formation after 15 to 60 mins by Michaelis-Menten equation analysis in presence of UDPGA. The method in brief: (§1)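 Pooled human intestine microsomes (6 donors), 0.5 or 10 µg, with alamethicin at 5% of total protein. Incubated with 50 mM phosphate pH 7.4, 10 mM MgCl₂, 5 mM UDPGA and 10% DMSO for 15–60 min at 37°C. Each glucuronide regioisomer quantified by HPLC, in triplicate, with substrate consumption at or below 10%.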

Data set [2] concerns the target T1, UDP-glucuronosyltransferase 1A10 (Homo sapiens, UniProt Q9HAW8).
T1 sequence (Q9HAW8 whole entry): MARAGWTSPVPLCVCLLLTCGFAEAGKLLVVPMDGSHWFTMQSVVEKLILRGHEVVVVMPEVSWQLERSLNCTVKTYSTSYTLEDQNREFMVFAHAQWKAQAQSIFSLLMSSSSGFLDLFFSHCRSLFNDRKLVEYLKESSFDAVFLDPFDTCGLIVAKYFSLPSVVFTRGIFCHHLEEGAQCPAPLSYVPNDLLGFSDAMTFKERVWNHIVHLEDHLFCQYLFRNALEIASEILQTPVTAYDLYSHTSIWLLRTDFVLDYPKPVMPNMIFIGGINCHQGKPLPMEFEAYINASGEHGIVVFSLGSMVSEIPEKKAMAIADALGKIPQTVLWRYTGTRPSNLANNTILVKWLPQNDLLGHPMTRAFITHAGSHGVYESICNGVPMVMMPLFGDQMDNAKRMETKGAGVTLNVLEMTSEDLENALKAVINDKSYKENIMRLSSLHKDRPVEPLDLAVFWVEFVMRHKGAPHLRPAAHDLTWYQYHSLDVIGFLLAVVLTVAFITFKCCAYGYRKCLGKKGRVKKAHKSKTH
The data set is described as follows: Inhibition of recombinant human C-terminal His-tagged UGT1A10 after 15 to 60 mins by Michaelis-Menten equation analysis in presence of UDPGA. Summed up:
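Kinetics with His-tagged UGT-enriched insect-cell membranes (5 or 50 µg): aglycone 0.2–300 µM in 10% DMSO, 5 mM UDPGA, 10 mM MgCl₂, 50 mM phosphate pH 7.4, 15–60 min at 37°C. Substrate consumption kept at or below 10%. Glucuronides quantified by HPLC in triplicate, rates normalized to expression, and data fitted to Michaelis-Menten.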

Data set [3] deals with T2, UDP-glucuronosyltransferase 2B17 (Homo sapiens, UniProt O75795).
T2 sequence (O75795 whole entry): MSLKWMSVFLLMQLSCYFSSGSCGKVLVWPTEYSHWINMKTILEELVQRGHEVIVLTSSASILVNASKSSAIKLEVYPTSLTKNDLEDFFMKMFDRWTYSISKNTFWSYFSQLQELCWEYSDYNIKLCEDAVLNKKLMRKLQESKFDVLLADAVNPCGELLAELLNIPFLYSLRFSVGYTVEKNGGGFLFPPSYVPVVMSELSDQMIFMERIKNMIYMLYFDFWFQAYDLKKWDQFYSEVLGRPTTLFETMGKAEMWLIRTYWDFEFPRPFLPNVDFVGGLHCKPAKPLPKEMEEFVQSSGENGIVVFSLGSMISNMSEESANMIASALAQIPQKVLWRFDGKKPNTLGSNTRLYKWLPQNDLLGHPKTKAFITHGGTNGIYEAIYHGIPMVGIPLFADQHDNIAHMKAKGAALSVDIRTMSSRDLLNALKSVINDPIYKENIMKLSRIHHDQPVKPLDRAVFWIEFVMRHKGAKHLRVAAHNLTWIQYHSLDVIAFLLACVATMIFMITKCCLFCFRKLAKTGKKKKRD
In words: Drug metabolism assessed as recombinant human C-terminal His-tagged UGT2B17-mediated 16-epiestriol-16-glucuronide formation after 15 to 60 mins by Michaelis-Menten equation analysis in presence of UDPGA. As to conditions: recombinant enzyme.

Data set [4] addresses T3, UDP-glucuronosyltransferase 2A1 (Homo sapiens, UniProt P0DTE4).
T3 sequence (P0DTE4 whole entry): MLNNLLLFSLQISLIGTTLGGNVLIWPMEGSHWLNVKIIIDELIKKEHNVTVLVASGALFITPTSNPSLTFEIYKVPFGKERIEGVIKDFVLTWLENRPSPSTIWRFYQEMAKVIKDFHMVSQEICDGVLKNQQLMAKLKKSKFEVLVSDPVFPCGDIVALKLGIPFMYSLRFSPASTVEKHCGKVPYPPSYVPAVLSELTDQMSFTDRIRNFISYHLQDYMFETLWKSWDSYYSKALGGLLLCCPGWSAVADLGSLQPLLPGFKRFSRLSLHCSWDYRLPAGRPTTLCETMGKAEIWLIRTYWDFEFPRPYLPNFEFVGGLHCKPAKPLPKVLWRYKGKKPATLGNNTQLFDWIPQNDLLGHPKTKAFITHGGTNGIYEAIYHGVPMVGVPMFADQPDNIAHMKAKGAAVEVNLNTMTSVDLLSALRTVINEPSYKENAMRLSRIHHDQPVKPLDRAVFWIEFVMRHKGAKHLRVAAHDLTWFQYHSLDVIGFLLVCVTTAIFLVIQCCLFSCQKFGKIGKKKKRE
The data set is described as follows: Drug metabolism assessed as recombinant human C-terminal His-tagged UGT2A1-mediated 16-epiestriol-16-glucuronide formation after 15 to 60 mins by Michaelis-Menten equation analysis in presence of UDPGA. As to conditions: recombinant enzyme.

Data set [5] is described as follows: Drug metabolism in human intestine microsomes assessed as 16-epiestriol-17-glucuronide formation after 15 to 60 mins by Michaelis-Menten equation analysis in presence of UDPGA. Summed up:
as §1

The target in data set [6] is T1, UDP-glucuronosyltransferase 1A10. In words: Drug metabolism assessed as human UGT1A10-mediated 13-epiestradiol-3-glucuronide formation at 200 uM after 15 to 60 mins by HPLC analysis in presence of UDPGA. The note with it: recombinant enzyme. Summed up: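 Screening at a single substrate concentration of 200 μM, in triplicate. The reaction used 5 or 50 µg of UGT-enriched insect cell membranes in 50 mM phosphate pH 7.4 with 10 mM MgCl₂ and 5 mM UDPGA, 10% final DMSO. Incubation was 15–60 min at 37°C. Perchloric acid stopped the reaction and supernatants were analysed by HPLC. Controls lacked UDPGA. Rates were normalized to relative UGT expression level.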

Turning to `C[C@]12CC[C@@H]3c4ccc(O)cc4CC[C@H]3[C@@H]1C[C@@H](O)[C@@H]2O` [ESTRIOL], in data set [1], the Km (in general, the concentration of substrate that gives half-maximal velocity) is 5.1 µM and the Vmax – broadly, the top rate of the reaction or transport when substrate is in excess – was found to be 953 pmol/min/mg.

`C[C@]12CC[C@@H]3c4ccc(O)cc4CC[C@H]3[C@@H]1C[C@H](O)[C@@H]2O` [EPIESTRIOL]: the Ki – broadly, the dissociation constant of the complex between target and ligand, obtained from inhibition or displacement – in data set [2] was 98.1 µM. In data set [3], the Drug metabolism turned out to be 5 pmol/min/mg. Besides, the Drug metabolism in data set [4] stood at 260 pmol/min/mg. In data set [5], the Km worked out at 1170 µM and the Vmax is 2324 pmol/min/mg.

As to `C[C@@]12CC[C@@H]3c4ccc(O)cc4CC[C@H]3[C@@H]1CC[C@@H]2O`, the Drug metabolism result in data set [6] is given as “metabolite_detected”.
